Assay results reported in ChEMBL document CHEMBL1149332, “Synthesis of benzoylpyrimidines as antagonists of the corticotropin-releasing factor-1 receptor” (Bioorg Med Chem Lett, 2004).

Key:
[1] = molecular target: T1, Corticotropin-releasing factor receptor 1 (Homo sapiens, UniProt P34998); experiment: Binding affinity for recombinant human CRF1 receptor
T1 sequence (P34998 whole entry): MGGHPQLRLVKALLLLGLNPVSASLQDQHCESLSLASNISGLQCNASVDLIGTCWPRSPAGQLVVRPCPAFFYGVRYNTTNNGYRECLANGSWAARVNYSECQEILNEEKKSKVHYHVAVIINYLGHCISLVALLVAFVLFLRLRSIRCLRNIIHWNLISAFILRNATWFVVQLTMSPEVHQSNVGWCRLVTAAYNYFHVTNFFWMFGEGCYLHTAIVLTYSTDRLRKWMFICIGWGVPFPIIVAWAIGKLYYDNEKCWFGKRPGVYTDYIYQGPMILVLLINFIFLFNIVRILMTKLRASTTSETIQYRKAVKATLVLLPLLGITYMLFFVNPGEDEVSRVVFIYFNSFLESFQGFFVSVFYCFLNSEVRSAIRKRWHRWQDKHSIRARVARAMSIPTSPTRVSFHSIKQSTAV

[2] = molecular target: T1, Corticotropin-releasing factor receptor 1; experiment: Inhibition of CRF-stimulated cAMP production in cells expressing CRF1 receptor
Summary of the method: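 CHO cells expressing the CRF1 receptor; antagonism of CRF-stimulated cAMP production measured over a range of compound concentrations, with IC50 taken from the concentration-response.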

[3] = molecular target: Corticotropin releasing factor receptor (Rattus norvegicus, UniProt P47866+P35353); experiment: Inhibition of CRF-stimulated ACTH release in primary rat anterior pituitary cells; format: functional, cell-based; conditions: pituitary gland cell

SMILES	Ki [1] [nM]	IC50 [2] [nM]	IC50 [3] [nM]
CCCN(CC1CC1)c1nc(C)nc(C(=O)c2c(OC)cc(OC)cc2OC)c1C	38	1000	
CCN(c1ccccc1)c1nc(C)nc(C(=O)c2c(C)cc(C)cc2C)c1C	470		
CCCN(CC1CC1)c1nc(C)nc(C(=O)c2ccc(OC)cc2OC)c1C	810		
CCCN(CC1CC1)c1nc(C)nc(C(C)(C)c2c(OC)cc(OC)cc2OC)c1C	> 10000		
CCCN(CC1CC1)c1nc(C)nc(C(=O)c2c(CC)cc(CC)cc2CC)c1C	13		
CCCN(CC1CC1)c1nc(C)nc(C(=O)c2c(C)c(C)c(C)c(C)c2C)c1C	5100		
C=CCN(CC=C)c1nc(C)nc(C(=O)c2c(C)cc(C)cc2C)c1C	38		
CCCN(CCC)c1nc(C)nc(C(=O)c2c(C)cc(C)cc2C)c1C	58		
Cc1cc(C)c(C(=O)c2nc(C)nc(N3CCCC3)c2C)c(C)c1	> 10000		
CCCN(CC1CC1)c1nc(C)nc(C(=O)c2c(C)cc(C)cc2C)c1CC	55		
CCCN(CC1CC1)c1nc(C)nc(C(O)c2c(CC)cc(CC)cc2CC)c1C (centres undefined)	360		
COC[C@@H]1CCCN1c1nc(C)nc(C(=O)c2c(C)cc(C)cc2C)c1C	380		
CCCN(CC1CC1)c1nc(C)nc(Cc2c(OC)cc(OC)cc2OC)c1C	26		
CCCN(CC1CC1)c1cc(C)nc(C(=O)c2c(OC)cc(OC)cc2OC)n1	630		
C=CCc1c(C(=O)c2c(C)cc(C)cc2C)nc(C)nc1N(CCC)CC1CC1	31		
CCCN(CC1CC1)c1cc(C(=O)c2c(OC)cc(OC)cc2OC)nc(C)n1	1100		
CCCN(CC1CC1)c1cc(C(=O)c2c(C)cc(C)cc2C)nc(C)n1	200		
CCCN(CC1CC1)c1nc(C)nc(C(=O)c2ccccc2C)c1C	810		
CCC(CC)Nc1nc(C)nc(C(=O)c2c(C)cc(C)cc2C)c1C	220		
CCCN(CCO)c1nc(C)nc(C(=O)c2c(C)cc(C)cc2C)c1C	540		
CCCN(CC1CC1)c1nc(C)nc(Nc2c(Cl)cc(Cl)cc2Cl)c1Cl	2.7		
CCCN(CC1CC1)c1nc(C)nc(C(O)c2c(C)cc(C)cc2C)c1C (centres undefined)	79		
Cc1cc(C)c(C(=O)c2nc(C)nc(N3CCOCC3)c2C)c(C)c1	> 10000		
CCCN(CC1CC1)c1nc(C)nc(C(=O)c2c(C)cc(C)cc2C)c1C	15	1200	980
CCCN(CC1CC1)c1cc(C(=O)c2c(C)c(C)c(C)c(C)c2C)nc(C)n1	> 10000		
C=C(c1nc(C)nc(N(CCC)CC2CC2)c1C)c1c(OC)cc(OC)cc1OC	560		
